According to ChEMBL document CHEMBL1138405, “Limonoid orthoacetates and antiprotozoal compounds from the roots of Pseudocedrela kotschyi” (J Nat Prod, 2007):
≈ marks a conversion by molar mass, not a printed value.

Experiments:
[1] = tested on: Leishmania donovani; test: Antiprotozoal activity against Leishmania donovani MHOM/ET/67/L82 amastigotes; type: functional, organism-based
How it was run: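 L. donovani tested as axenic amastigotes.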

[2] = tested on: Plasmodium falciparum; test: Antiplasmodial activity against Plasmodium falciparum K1; type: functional, organism-based
How it was run: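 P. falciparum K1 is a strain resistant to chloroquine and pyrimethamine.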

[3] = tested on: L6; test: Cytotoxicity against rat L6 cells; type: cell-based
[4] = tested on: Trypanosoma cruzi; test: Antiprotozoal activity against Trypanosoma cruzi Tulahuen C2C4 trypomastigotes in L6 cells; type: functional, organism-based
[5] = tested on: Trypanosoma brucei rhodesiense; test: Antiprotozoal activity against Trypanosoma brucei rhodesiense STIB900; type: functional, organism-based

| Compound | IC50 [1] [µg/mL] | IC50 [2] [µg/mL] | IC50 [3] [µg/mL] | IC50 [4] [µg/mL] | IC50 [5] [µg/mL] |
| --- | --- | --- | --- | --- | --- |
| COC(=O)C[C@@H]1[C@](C)([C@@H](OC(C)=O)c2ccoc2)CC[C@@]23OC4(C)O[C@@]12[C@H](OC(=O)C(C)C)[C@@]1(OC(C)=O)[C@@H](OC(C)=O)[C@@]2(C)C[C@@]1(O4)[C@]31COC(=O)C[C@@H]21 [KOTSCHYIN A] | > 30 | > 5 | > 90 | > 30 | 11.6 (≈ 15 µM) |
| CCCCCCCCCCCCCCCCOP(=O)([O-])OCC[N+](C)(C)C [MILTEFOSINE] | 0.12 (≈ 0.294 µM) |  |  |  |  |
| CC1(C)C(=O)C=C[C@]2(C)[C@H]3CC[C@@]4(C)[C@H](c5ccoc5)OC(=O)[C@H]5O[C@]54[C@]3(C)C(=O)C[C@@H]12 [DEACETOXY-7-OXOGEDUNIN] | 0.994 (≈ 2.27 µM) | 1.77 (≈ 4.05 µM) | > 90 | > 30 | 3.4 (≈ 7.75 µM) |
| COc1cc([C@@H]2c3cc4c(cc3[C@H](O)[C@H]3COC(=O)[C@H]23)OCO4)cc(OC)c1OC [PODOFILOX] |  |  | 0.005 (≈ 0.0121 µM) |  |  |
| CC1(C)C(=O)C=C[C@]2(C)[C@H]3CC[C@@]4(C)[C@H](c5ccoc5)OC(=O)[C@H]5O[C@]54[C@]3(C)[C@H](O)C[C@@H]12 [DEACETYLGEDUNIN] | 1.4 (≈ 3.18 µM) | 1.36 (≈ 3.09 µM) | 13.3 (≈ 30.2 µM) | 5.2 (≈ 11.8 µM) | 3.45 (≈ 7.83 µM) |
| O=C(Cn1ccnc1[N+](=O)[O-])NCc1ccccc1 [BENZNIDAZOLE] |  |  |  | 0.74 (≈ 2.84 µM) |  |
